≈ marks a conversion by molar mass, not a printed value.
Assays:
Staphylococcus aureus [1] = experiment: Antibacterial activity against Staphylococcus aureus ATCC 6538 after 24 hrs by micro dilution method; format: functional; conditions: ATCC 6538, 24 h
Procedure, shortened: (§1)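 Microdilution MIC in 96-well plates. Bacterial suspensions adjusted in sterile saline to 1.0 × 10^5 CFU/ml, giving 1.0 × 10^4 cfu per well in LB broth. Compounds tested at up to 1 mg/ml. Plates incubated 24 h. MIC taken as the lowest concentration with no visible growth under a binocular microscope. OD at 655 nm was also read against a blank and the positive control. Streptomycin and ampicillin were the positive controls.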

Bacillus cereus [2] = experiment: Antibacterial activity against Bacillus cereus clinical isolate after 24 hrs by micro dilution method; format: functional; procedure, shortened: as §1
Micrococcus flavus [3] = experiment: Antibacterial activity against Micrococcus flavus ATCC 10240 after 24 hrs by micro dilution method; format: functional; conditions: ATCC 10240, 24 h; procedure, shortened: as §1
Listeria monocytogenes [4] = experiment: Antibacterial activity against Listeria monocytogenes NCTC 7973 after 24 hrs by micro dilution method; format: functional; conditions: NCTC 7973, 24 h; procedure, shortened: as §1
Pseudomonas aeruginosa [5] = experiment: Antibacterial activity against Pseudomonas aeruginosa ATCC 27853 after 24 hrs by micro dilution method; format: functional; conditions: ATCC 27853, 24 h; procedure, shortened: as §1
Enterobacter cloacae [6] = experiment: Antibacterial activity against Enterobacter cloacae human isolate after 24 hrs by micro dilution method; format: functional; procedure, shortened: as §1
Salmonella typhimurium [7] = experiment: Antibacterial activity against Salmonella Typhimurium ATCC 13311 after 24 hrs by micro dilution method; format: functional, Salmonella enterica subsp. enterica serovar Typhimurium; conditions: Salmonella enterica, ATCC 13311, 24 h; procedure, shortened: as §1
Escherichia coli [8] = experiment: Antibacterial activity against Escherichia coli ATCC 35210 after 24 hrs by micro dilution method; format: functional; conditions: ATCC 35210, 24 h; procedure, shortened: as §1
Staphylococcus aureus [9] = experiment: Antibacterial activity against Staphylococcus aureus ATCC 6538 treated for 24 hrs followed by sub-cultivated for 72 hrs by micro dilution method; format: functional
Procedure, shortened: (§2)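 2 µl from each well was serially subcultured into 100 µl fresh broth per well and incubated a further 72 h. MBC is the lowest concentration with no visible growth, taken as 99.5% killing of the original inoculum. Streptomycin and ampicillin were the positive controls.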

Bacillus cereus [10] = experiment: Antibacterial activity against Bacillus cereus clinical isolate treated for 24 hrs followed by sub-cultivated for 72 hrs by micro dilution method; format: functional; procedure, shortened: as §2
Micrococcus flavus [11] = experiment: Antibacterial activity against Micrococcus flavus ATCC 10240 treated for 24 hrs followed by sub-cultivated for 72 hrs by micro dilution method; format: functional; procedure, shortened: as §2
Listeria monocytogenes [12] = experiment: Antibacterial activity against Listeria monocytogenes NCTC 7973 treated for 24 hrs followed by sub-cultivated for 72 hrs by micro dilution method; format: functional; procedure, shortened: as §2
Pseudomonas aeruginosa [13] = experiment: Antibacterial activity against Pseudomonas aeruginosa ATCC 27853 treated for 24 hrs followed by sub-cultivated for 72 hrs by micro dilution method; format: functional; procedure, shortened: as §2
Enterobacter cloacae [14] = experiment: Antibacterial activity against Enterobacter cloacae human isolate treated for 24 hrs followed by sub-cultivated for 72 hrs by micro dilution method; format: functional; procedure, shortened: as §2
Salmonella typhimurium [15] = experiment: Antibacterial activity against Salmonella Typhimurium ATCC 13311 treated for 24 hrs followed by sub-cultivated for 72 hrs by micro dilution method; format: functional, Salmonella enterica subsp. enterica serovar Typhimurium; conditions: Salmonella enterica; procedure, shortened: as §2
Escherichia coli [16] = experiment: Antibacterial activity against Escherichia coli ATCC 35210 treated for 24 hrs followed by sub-cultivated for 72 hrs by micro dilution method; format: functional; procedure, shortened: as §2
Talaromyces funiculosus [17] = experiment: Antifungal activity against Penicillium funiculosum ATCC 36839 after 72 hrs by serial dilution method; format: functional; conditions: ATCC 36839, 72 h
Procedure, shortened: (§3)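 Modified microdilution MIC. Spores were washed from malt agar cultures with sterile 0.85% saline containing 0.1% Tween 80 and adjusted to about 1.0 × 10^5 per 100 µl well in malt broth. Compounds were dissolved in DMSO (1 mg/ml). Plates incubated 72 h at 28 °C. MIC is the lowest concentration with no visible growth under a binocular microscope. Bifonazole and ketoconazole were the references.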

Penicillium ochrochloron [18] = experiment: Antifungal activity against Penicillium ochrochloron ATCC 9112 after 72 hrs by serial dilution method; format: functional; conditions: ATCC 9112, 72 h; procedure, shortened: as §3
Trichoderma viride [19] = experiment: Antifungal activity against Trichoderma viride IAM 5061 after 72 hrs by serial dilution method; format: functional; conditions: IAM 5061, 72 h; procedure, shortened: as §3
Aspergillus fumigatus [20] = experiment: Antifungal activity against Aspergillus fumigatus human isolate after 72 hrs by serial dilution method; format: functional; procedure, shortened: as §3
Aspergillus niger [21] = experiment: Antifungal activity against Aspergillus niger ATCC 6275 after 72 hrs by serial dilution method; format: functional; conditions: ATCC 6275, 72 h; procedure, shortened: as §3
Aspergillus flavus [22] = experiment: Antifungal activity against Aspergillus flavus ATCC 9643 after 72 hrs by serial dilution method; format: functional; conditions: ATCC 9643, 72 h; procedure, shortened: as §3
Aspergillus versicolor [23] = experiment: Antifungal activity against Aspergillus versicolor ATCC 11730 after 72 hrs by serial dilution method; format: functional; conditions: ATCC 11730, 72 h; procedure, shortened: as §3
Fulvia fulva [24] = experiment: Antifungal activity against Fulvia fulva after 72 hrs by serial dilution method; format: functional; procedure, shortened: as §3
Talaromyces funiculosus [25] = experiment: Antifungal activity against Penicillium funiculosum ATCC 36839 treated for 72 hrs followed by sub-cultivated for 5 days by serial dilution method; format: functional
Procedure, shortened: (§4)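 MFC obtained after the 72 h, 28 °C malt-broth microdilution (spore inoculum about 1.0 × 10^5 per well, compounds from 1 mg/ml DMSO). 2 µl was serially subcultured into 100 µl broth per well and incubated a further 5 days at 28 °C. MFC is the lowest concentration with no visible growth, taken as 99.5% killing of the original inoculum.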

Penicillium ochrochloron [26] = experiment: Antifungal activity against Penicillium ochrochloron ATCC 9112 treated for 72 hrs followed by sub-cultivated for 5 days by serial dilution method; format: functional; procedure, shortened: as §4
Trichoderma viride [27] = experiment: Antifungal activity against Trichoderma viride IAM 5061 treated for 72 hrs followed by sub-cultivated for 5 days by serial dilution method; format: functional; procedure, shortened: as §4
Aspergillus fumigatus [28] = experiment: Antifungal activity against Aspergillus fumigatus human isolate treated for 72 hrs followed by sub-cultivated for 5 days by serial dilution method; format: functional; procedure, shortened: as §4
Aspergillus niger [29] = experiment: Antifungal activity against Aspergillus niger ATCC 6275 treated for 72 hrs followed by sub-cultivated for 5 days by serial dilution method; format: functional; procedure, shortened: as §4
Aspergillus flavus [30] = experiment: Antifungal activity against Aspergillus flavus ATCC 9643 treated for 72 hrs followed by sub-cultivated for 5 days by serial dilution method; format: functional; procedure, shortened: as §4
Aspergillus versicolor [31] = experiment: Antifungal activity against Aspergillus versicolor ATCC 11730 treated for 72 hrs followed by sub-cultivated for 5 days by serial dilution method; format: functional; procedure, shortened: as §4
Fulvia fulva [32] = experiment: Antifungal activity against Fulvia fulva treated for 72 hrs followed by sub-cultivated for 5 days by serial dilution method; format: functional; procedure, shortened: as §4

Row | MIC (Staphylococcus aureus [1]) [µM] | MIC (Bacillus cereus [2]) [µM] | MIC (Micrococcus flavus [3]) [µM] | MIC (Listeria monocytogenes [4]) [µM] | MIC (Pseudomonas aeruginosa [5]) [µM] | MIC (Enterobacter cloacae [6]) [µM] | MIC (Salmonella typhimurium [7]) [µM] | MIC (Escherichia coli [8]) [µM] | MIC (Talaromyces funiculosus [17]) [µM] | MIC (Penicillium ochrochloron [18]) [µM] | MIC (Trichoderma viride [19]) [µM] | MIC (Aspergillus fumigatus [20]) [µM] | Structure (SMILES) | MBC (Staphylococcus aureus [9]) [µM] | MBC (Bacillus cereus [10]) [µM] | MBC (Micrococcus flavus [11]) [µM] | MBC (Listeria monocytogenes [12]) [µM] | MBC (Pseudomonas aeruginosa [13]) [µM] | MBC (Enterobacter cloacae [14]) [µM] | MBC (Salmonella typhimurium [15]) [µM] | MBC (Escherichia coli [16]) [µM] | further results
1 | 500 (≈ 200 µg/mL) | 250 (≈ 100 µg/mL) | 250 (≈ 100 µg/mL) | 250 (≈ 100 µg/mL) | 500 (≈ 200 µg/mL) | 250 (≈ 100 µg/mL) | 500 (≈ 200 µg/mL) | 500 (≈ 200 µg/mL) | 130 (≈ 52.1 µg/mL) | 130 (≈ 52.1 µg/mL) | 60 (≈ 24 µg/mL) | 130 (≈ 52.1 µg/mL) | CCCn1c(Cc2cc(OC)c(OC)cc2S(=O)(=O)N(C)C)n[nH]c1=S | 500 (≈ 200 µg/mL) | 500 (≈ 200 µg/mL) | 500 (≈ 200 µg/mL) | 250 (≈ 100 µg/mL) | 500 (≈ 200 µg/mL) | 250 (≈ 100 µg/mL) | 500 (≈ 200 µg/mL) | 500 (≈ 200 µg/mL) | MIC (Aspergillus niger [21]): 60 µM (≈ 24 µg/mL); MIC (Aspergillus flavus [22]): 60 µM (≈ 24 µg/mL); MIC (Aspergillus versicolor [23]): 250 µM (≈ 100 µg/mL); MIC (Fulvia fulva [24]): 60 µM (≈ 24 µg/mL); MFC (Talaromyces funiculosus [25]): 250 µM (≈ 100 µg/mL); MFC (Penicillium ochrochloron [26]): 250 µM (≈ 100 µg/mL); MFC (Trichoderma viride [27]): 130 µM (≈ 52.1 µg/mL); MFC (Aspergillus fumigatus [28]): 250 µM (≈ 100 µg/mL); MFC (Aspergillus niger [29]): 130 µM (≈ 52.1 µg/mL); MFC (Aspergillus flavus [30]): 130 µM (≈ 52.1 µg/mL); MFC (Aspergillus versicolor [31]): 500 µM (≈ 200 µg/mL); MFC (Fulvia fulva [32]): 130 µM (≈ 52.1 µg/mL)
2 | 380 (≈ 152 µg/mL) | 250 (≈ 100 µg/mL) | 630 (≈ 252 µg/mL) | 630 (≈ 252 µg/mL) | 630 (≈ 252 µg/mL) | 630 (≈ 252 µg/mL) | 630 (≈ 252 µg/mL) | 630 (≈ 252 µg/mL) | 130 (≈ 52.1 µg/mL) | 130 (≈ 52.1 µg/mL) | 10 (≈ 4.01 µg/mL) | 130 (≈ 52.1 µg/mL) | COc1cc(Cc2n[nH]c(=S)n2C(C)C)c(S(=O)(=O)N(C)C)cc1OC | 380 (≈ 152 µg/mL) | 500 (≈ 200 µg/mL) | 630 (≈ 252 µg/mL) | 630 (≈ 252 µg/mL) | 630 (≈ 252 µg/mL) | 630 (≈ 252 µg/mL) | 630 (≈ 252 µg/mL) | 630 (≈ 252 µg/mL) | MIC (Aspergillus niger [21]): 130 µM (≈ 52.1 µg/mL); MIC (Aspergillus flavus [22]): 130 µM (≈ 52.1 µg/mL); MIC (Aspergillus versicolor [23]): 130 µM (≈ 52.1 µg/mL); MIC (Fulvia fulva [24]): 250 µM (≈ 100 µg/mL); MFC (Talaromyces funiculosus [25]): 250 µM (≈ 100 µg/mL); MFC (Penicillium ochrochloron [26]): 380 µM (≈ 152 µg/mL); MFC (Trichoderma viride [27]): 30 µM (≈ 12 µg/mL); MFC (Aspergillus fumigatus [28]): 250 µM (≈ 100 µg/mL); MFC (Aspergillus niger [29]): 380 µM (≈ 152 µg/mL); MFC (Aspergillus flavus [30]): 380 µM (≈ 152 µg/mL); MFC (Aspergillus versicolor [31]): 380 µM (≈ 152 µg/mL); MFC (Fulvia fulva [32]): 250 µM (≈ 100 µg/mL)

Source: ChEMBL document CHEMBL1944580, “Synthesis of novel sulfonamide-1,2,4-triazoles, 1,3,4-thiadiazoles and 1,3,4-oxadiazoles, as potential antibacterial and antifungal agents. Biological evaluation and conformational analysis studies” (2012)
